Laboratory results published in ChEMBL document CHEMBL3045798, “Toxic reactivity of wheat (Triticum aestivum) plants to herbicide isoproturon” (J Agric Food Chem, 2008).
In brackets after ≈: the same amount, converted by molar mass.

Key:
[1] = tested on: Triticum aestivum; experiment: Reduction in CAT isoforms activity in leaves of Triticum aestivum cv. Ning 13 (wheat) seedlings grown on soils containing compound at 2 to 20 mg/kg for 10 days by PAGE method assay relative to untreated control; format: ADME, organism-based; set-up: dose 2-20 mg/kg; settings: in vivo, 240 h
Outline: (§1)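 Native PAGE, 5% stacking/10% separating gel, run at 4 °C (10 mA, then 15 mA), of tissue extracts from seedlings grown 10 days in soil at 0, 2, 3.5, 5, 10, 20 mg/kg. CAT bands: gel soaked in water 15 min, then 0.03% H2O2 25 min, washed, stained with 1% potassium ferricyanide plus 1% ferric chloride.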

[2] = tested on: Triticum aestivum; experiment: Reduction in CAT isoforms activity in roots of Triticum aestivum cv. Ning 13 (wheat) seedlings grown on soils containing compound at 10 to 20 mg/kg for 10 days by PAGE method assay relative to untreated control; format: ADME, organism-based; set-up: dose 10-20 mg/kg; settings: in vivo, 240 h; outline: as §1
[3] = tested on: Triticum aestivum; experiment: Increase in CAT isoforms activity in roots of Triticum aestivum cv. Ning 13 (wheat) seedlings grown on soils containing compound at 2 to 5 mg/kg for 10 days by PAGE method assay relative to untreated control; format: ADME, organism-based; set-up: dose 2-5 mg/kg; settings: in vivo, 240 h; outline: as §1
[4] = tested on: Triticum aestivum; experiment: Increase in POD isoforms 1 to 5 activity in roots of Triticum aestivum cv. Ning 13 (wheat) seedlings grown on soils containing compound at 3.5 to 10 mg/kg for 10 days by PAGE method assay relative to untreated control; format: ADME, organism-based; set-up: dose 3.5-10 mg/kg; settings: in vivo, 240 h
[5] = tested on: Triticum aestivum; experiment: Reduction in SOD activity in shoots of Triticum aestivum cv. Ning 13 (wheat) seedlings grown on soils containing compound at 10 to 20 mg/kg for 10 days by PAGE method assay relative to untreated control; format: ADME, organism-based; set-up: dose 10-20 mg/kg; settings: in vivo, 240 h
[6] = tested on: Triticum aestivum; experiment: Reduction in SOD activity in roots of Triticum aestivum cv. Ning 13 (wheat) seedlings grown on soils containing compound at 10 to 20 mg/kg for 10 days by PAGE method assay relative to untreated control; format: ADME, organism-based; set-up: dose 10-20 mg/kg; settings: in vivo, 240 h
[7] = tested on: Triticum aestivum; experiment: Increase in SOD activity in shoots of Triticum aestivum cv. Ning 13 (wheat) seedlings grown on soils containing compound at 2 to 10 mg/kg for 10 days by PAGE method assay relative to untreated control; format: ADME, organism-based; set-up: dose 2-10 mg/kg; settings: in vivo, 240 h
[8] = tested on: Triticum aestivum; experiment: Increase in SOD activity in roots of Triticum aestivum cv. Ning 13 (wheat) seedings grown on soils containing compound at 2 to 10 mg/kg for 10 days by PAGE method assay relative to untreated control; format: ADME, organism-based; set-up: dose 2-10 mg/kg; settings: in vivo, 240 h
[9] = tested on: Triticum aestivum; experiment: Reduction in APX activity in roots of Triticum aestivum cv. Ning 13 (wheat) seedlings grown on soils containing compound at 20 mg/kg for 10 days relative to untreated control; format: ADME, organism-based; set-up: dose 20 mg/kg; settings: in vivo, 240 h
[10] = tested on: Triticum aestivum; experiment: Reduction in APX activity in leaves of Triticum aestivum cv. Ning 13 (wheat) seedlings grown on soils containing compound at 20 mg/kg for 10 days relative to untreated control; format: ADME, organism-based; set-up: dose 20 mg/kg; settings: in vivo, 240 h
[11] = tested on: Triticum aestivum; experiment: Increase in APX activity in roots of Triticum aestivum cv. Ning 13 (wheat) seedlings grown on soils containing compound at 5 to 10 mg/kg for 10 days relative to untreated control; format: ADME, organism-based; set-up: dose 5-10 mg/kg; settings: in vivo, 240 h
[12] = tested on: Triticum aestivum; experiment: Increase in APX activity in leaves of Triticum aestivum cv. Ning 13 (wheat) seedlings grown on soils containing compound at 5 to 10 mg/kg for 10 days relative to untreated control; format: ADME, organism-based; set-up: dose 5-10 mg/kg; settings: in vivo, 240 h
[13] = tested on: Triticum aestivum; experiment: Reduction in CAT activity in leaves of Triticum aestivum cv. Ning 13 (wheat) seedlings grown on soils containing compound at 2 to 20 mg/kg for 10 days by H2O2 consumption assay relative to untreated control; format: ADME, organism-based; set-up: dose 2-20 mg/kg; settings: in vivo, 240 h
[14] = tested on: Triticum aestivum; experiment: Reduction in CAT activity in roots of Triticum aestivum cv. Ning 13 (wheat) seedlings grown on soils containing compound at 10 to 20 mg/kg for 10 days by H2O2 consumption assay relative to untreated control; format: ADME, organism-based; set-up: dose 10-20 mg/kg; settings: in vivo, 240 h
[15] = tested on: Triticum aestivum; experiment: Induction of changes in GST activity in leaves of Triticum aestivum cv. Ning 13 (wheat) seedlings grown on soils containing compound at 2 to 20 mg/kg for 10 days by CDNB dye based assay relative to untreated control; format: organism-based; set-up: dose 2-20 mg/kg; settings: in vivo, 240 h
[16] = tested on: Triticum aestivum; experiment: Induction of changes in GST activity in roots of Triticum aestivum cv. Ning 13 (wheat) seedlings grown on soils containing compound at 2 to 20 mg/kg for 10 days by CDNB dye based assay relative to untreated control; format: organism-based; set-up: dose 2-20 mg/kg; settings: in vivo, 240 h
Outline: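 Tissue extract from 10-day seedlings in soil with 0–20 mg/kg. Reaction: 100 mM potassium phosphate pH 7, 1 mM GSH, 1 mM CDNB (final; added last to start). Absorbance increase at 340 nm tracked over 15 min. Mean ± SD, n = 3.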

[17] = tested on: Triticum aestivum; experiment: Reduction in POD activity in roots of Triticum aestivum cv. Ning 13 (wheat) seedlings grown on soils containing compound at 20 mg/kg for 10 days by guaiacol oxidation relative to untreated control; format: ADME, organism-based; set-up: dose 20 mg/kg; settings: in vivo, 240 h
Outline: (§2)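 Crude leaf or root extract (Tris-HCl pH 7.8, EDTA, PVP; 15000g) from seedlings grown 10 days in soil with 0–20 mg/kg herbicide. Guaiacol oxidation read at 470 nm for 1 min in 100 mM potassium phosphate pH 7.0, 20 mM guaiacol, 10 mM H2O2. Mean ± SD, n = 3.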

[18] = tested on: Triticum aestivum; experiment: Reduction in POD activity in leaves of Triticum aestivum cv. Ning 13 (wheat) seedlings grown on soils containing compound at 20 mg/kg for 10 days by guaiacol oxidation relative to untreated control; format: ADME, organism-based; set-up: dose 20 mg/kg; settings: in vivo, 240 h; outline: as §2
[19] = tested on: Triticum aestivum; experiment: Increase in POD activity in roots of Triticum aestivum cv. Ning 13 (wheat) seedlings grown on soils containing compound at 5 to 10 mg/kg for 10 days by guaiacol oxidation relative to untreated control; format: ADME, organism-based; set-up: dose 5-10 mg/kg; settings: in vivo, 240 h; outline: as §2
[20] = tested on: Triticum aestivum; experiment: Increase in POD activity in leaves of Triticum aestivum cv. Ning 13 (wheat) seedlings grown on soils containing compound at 5 to 10 mg/kg for 10 days by guaiacol oxidation relative to untreated control; format: ADME, organism-based; set-up: dose 5-10 mg/kg; settings: in vivo, 240 h; outline: as §2
[21] = tested on: Triticum aestivum; experiment: Increase in CAT activity in roots of Triticum aestivum cv. Ning 13 (wheat) seedlings grown on soils containing compound at 2 to 5 mg/kg for 10 days by H2O2 consumption assay relative to untreated control; format: ADME, organism-based; set-up: dose 2-5 mg/kg; settings: in vivo, 240 h
[22] = tested on: Triticum aestivum; experiment: Reduction in SOD activity in roots of Triticum aestivum cv. Ning 13 (wheat) seedlings grown on soils containing compound at 10 to 20 mg/kg for 10 days by NBT dye reduction assay relative to untreated control; format: ADME, organism-based; set-up: dose 10-20 mg/kg; settings: in vivo, 240 h
Outline: (§3)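 Root crude extract from 10-day seedlings in soil at 0–20 mg/kg. Inhibition of NBT photoreduction in 50 mM phosphate pH 7.8 with 10 mM methionine and riboflavin, read at 560 nm. One unit inhibits NBT photoreduction to formazan by 50%. Mean ± SD, n = 3.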

[23] = tested on: Triticum aestivum; experiment: Increase in SOD activity in roots of Triticum aestivum cv. Ning 13 (wheat) seedlings grown on soils containing compound at 2 to 10 mg/kg for 10 days by NBT dye reduction assay relative to untreated control; format: ADME, organism-based; set-up: dose 2-10 mg/kg; settings: in vivo, 240 h; outline: as §3
[24] = tested on: Triticum aestivum; experiment: Induction of lipid peroxidation in Triticum aestivum cv. Ning 13 (wheat) seedlings assessed as increase in TBARS level in roots grown on soils containing compound at 2 to 20 mg/kg for 10 days relative to untreated control; format: organism-based; set-up: dose 2-20 mg/kg; settings: in vivo, 240 h
Outline: (§4)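 Seedlings grown 10 days in soil at 0–20 mg/kg. Frozen tissue (0.5 g) ground in 0.1% TCA, spun; supernatant heated 30 min in boiling water with 0.5% TBA in 20% TCA. A532 minus A600 read; TBARS calculated with ε 155 mM-1 cm-1. Mean ± SD, n = 3.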

[25] = tested on: Triticum aestivum; experiment: Induction of lipid peroxidation in Triticum aestivum cv. Ning 13 (wheat) seedlings assessed as increase in TBARS level in leaves grown on soils containing compound at 10 mg/kg for 10 days relative to untreated control; format: organism-based; set-up: dose 10 mg/kg; settings: in vivo, 240 h
Outline: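 Wheat seeds surface-sterilized (5% hypochlorite, 10 min), germinated 8 h at 25 °C, sown in sieved field soil spiked with herbicide (0–20 mg/kg), watered to 60–70% water content, grown 10 days (12 h photoperiod, 25/20 °C). Fresh leaf (0.5 g) ground in 0.1% TCA, supernatant boiled 30 min with 0.5% TBA in 20% TCA; A532 minus A600, ε 155 mM-1 cm-1; n=3.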

[26] = tested on: Triticum aestivum; experiment: Induction of lipid peroxidation in Triticum aestivum cv. Ning 13 (wheat) seedlings assessed as increase in TBARS level in leaves grown on soils containing compound for 10 days relative to untreated control; format: organism-based; settings: in vivo, 240 h; outline: as §4
[27] = tested on: Triticum aestivum; experiment: Toxicity in Triticum aestivum cv. Ning 13 (wheat) seedlings assessed as reduction in chlorophyll content in leaves grown on soils containing compound at 2 mg/kg for 10 days relative to untreated control; format: organism-based; set-up: dose 2 mg/kg; scale not given: the % may be the effect or the level left; settings: in vivo, 240 h
Outline: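 Fresh leaf (0.1 g) from 10-day seedlings in spiked soil extracted in 80% acetone (pH 7.8, phosphate), spun 500g 10 min. Total chlorophyll calculated spectrophotometrically. Mean ± SD, n = 3.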

[28] = tested on: Triticum aestivum; experiment: Toxicity in Triticum aestivum cv. Ning 13 (wheat) seedlings assessed as reduction in shoot elongation grown on soils containing compound at 20 mg/kg for 10 days relative to untreated control; format: organism-based; set-up: dose 20 mg/kg; scale not given: the % may be the effect or the level left; settings: in vivo, 240 h
Outline: (§5)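 Surface-sterilized seeds germinated 8 h at 25 °C, then grown 10 days (third leaf) in soil at 0, 2, 3.5, 5, 10, 20 mg/kg, watered to 60–70% water content, 12 h photoperiod, 300 µmol photons m-2 s-1, 25/20 °C. Elongation measured; dry mass after 70 °C for 72 h. Mean ± SD, n = 3.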

[29] = tested on: Triticum aestivum; experiment: Toxicity in Triticum aestivum cv. Ning 13 (wheat) seedlings assessed as reduction in root length grown on soils containing compound at 20 mg/kg for 10 days relative to untreated control; format: organism-based; set-up: dose 20 mg/kg; scale not given: the % may be the effect or the level left; settings: in vivo, 240 h; outline: as §5
[30] = tested on: Triticum aestivum; experiment: Toxicity in Triticum aestivum cv. Ning 13 (wheat) seedlings assessed as inhibition of shoot growth measured as dry weight grown on soils containing compound at 2 to 20 mg/kg for 10 days; format: organism-based; set-up: dose 2-20 mg/kg; settings: in vivo, 240 h; outline: as §5
[31] = Solubility in water at 20 degC; format: physicochemical

For `CC(C)c1ccc(NC(=O)N(C)C)cc1` [ISOPROTURON], the Activity [1] was “Dose-dependent effect”, the Activity [2] was “Toxic” and the Activity [3] was “Toxic”. For the same compound, the Activity [4] was “Toxic”, the Activity [5] was “Toxic” and the Activity [6] was “Toxic”. The Activity [7] was “Toxic”, the Activity [8] was “Toxic” and the Activity [9] was “Toxic”. For the same compound, the Activity [10] was “Toxic”, the Activity [11] was “Toxic” and the Activity [12] was “Toxic”. The Activity [13] was “Dose-dependent effect”, the Activity [14] was “Toxic” and the Activity [15] was “Toxic”. For the same compound, the Activity [16] was “Toxic”, the Activity [17] was “Toxic” and the Activity [18] was “Toxic”. For the same compound, the Activity [19] was “Toxic”, the Activity [20] was “Toxic” and the Activity [21] was “Toxic”. For the same compound, the Activity [22] was “Toxic”, the Activity [23] was “Dose-dependent effect” and the Activity [24] was “Non-toxic”. The “fold change (FC)” value [25] was > 2, the Activity [26] was “Dose-dependent effect” and the Activity [27] was 11%. The Activity [28] was 32%, the Activity [29] was 44% and the Activity [30] was “Toxic”. It also gave a solubility [31] of 55 µg/mL (≈ 267 µM).
